Data published in ChEMBL document CHEMBL1147854, “Synthesis and biological properties of 4-(3H)-quinazolone derivatives” (2007).
Activity calls are given as the source filed them. The rule behind the calls is not given here.

How the values were obtained:
[1] = tested on: Aspergillus flavus; assay: Antifungal activity against Aspergillus flavus at 10 ug/ml by agar plate method; assay type: functional
Procedure, shortened: (§1)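 1 ml of test compound in DMSO (diluted to required level, filtered if turbid) mixed into 20–25 ml molten potato dextrose agar. After setting, plates were inoculated with fungal isolate and kept at 27 °C for seven days. Percent inhibition of fungal zone then recorded. Amphotericin control (7.5 mg/ml).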

[2] = tested on: Aspergillus flavus; assay: Antifungal activity against Aspergillus flavus at 20 ug/ml by agar plate method; assay type: functional; procedure, shortened: as §1
[3] = tested on: Aspergillus flavus; assay: Antifungal activity against Aspergillus flavus at 50 ug/ml by agar plate method; assay type: functional; procedure, shortened: as §1
[4] = tested on: Aspergillus flavus; assay: Antifungal activity against Aspergillus flavus at 100 ug/ml by agar plate method; assay type: functional; procedure, shortened: as §1
[5] = tested on: Aspergillus niger; assay: Antifungal activity against Aspergillus niger at 10 ug/ml by agar plate method; assay type: functional; procedure, shortened: as §1
[6] = tested on: Aspergillus niger; assay: Antifungal activity against Aspergillus niger at 20 ug/ml by agar plate method; assay type: functional; procedure, shortened: as §1
[7] = tested on: Aspergillus niger; assay: Antifungal activity against Aspergillus niger at 50 ug/ml by agar plate method; assay type: functional; procedure, shortened: as §1
[8] = tested on: Aspergillus niger; assay: Antifungal activity against Aspergillus niger at 100 ug/ml by agar plate method; assay type: functional; procedure, shortened: as §1
[9] = tested on: Pseudomonas aeruginosa; assay: Antibacterial activity against Pseudomonas aeruginosa at 10 ug/ml after 24 hrs by disk diffusion method; assay type: functional; settings: read-out: IZ
Procedure, shortened: (§2)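 Disk diffusion on filter-paper discs impregnated with DMSO solutions of test compound; filtered if turbid. Inhibition zones around dried discs measured after 24 h. Triplicate samples. Tetracycline control (20 mg/ml).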

[10] = tested on: Staphylococcus aureus; assay: Antibacterial activity against Staphylococcus aureus at 10 ug/ml after 24 hrs by disk diffusion method; assay type: functional; settings: read-out: IZ; procedure, shortened: as §2
[11] = tested on: Klebsiella pneumoniae; assay: Antibacterial activity against Klebsiella pneumoniae at 10 ug/ml after 24 hrs by disk diffusion method; assay type: functional; settings: read-out: IZ; procedure, shortened: as §2
[12] = tested on: MCF7; assay: Cytotoxicity against human MCF7 cells by MTT assay; assay type: functional, cell-based
Procedure, shortened: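 MCF-7 cells were kept at 37 °C, 5% CO2 in MEM with 10% FBS, then moved for four days to phenol red-free DMEM with 10% charcoal-stripped serum before testing. Cells were seeded at 1 × 10^4/well and exposed to compounds for 24, 48 and 72 h. MTT was added for 5 h at 37 °C, followed by DMSO solubilisation. Doxorubicin standard.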

Row | SMILES | inhibition at 10 µg/mL [1] | inhibition at 20 µg/mL [2] | inhibition at 50 µg/mL [3] | inhibition at 100 µg/mL [4] | inhibition at 10 µg/mL [5] | inhibition at 20 µg/mL [6] | inhibition at 50 µg/mL [7] | inhibition at 100 µg/mL [8] | zone of inhibition at 10 µg/mL [9] | zone of inhibition at 10 µg/mL [10] | zone of inhibition at 10 µg/mL [11] | Activity [12]
1 | O=C(NCc1nc2ccccc2c(=O)n1Nc1nc(-c2ccccc2)nc2ccccc12)c1ccccc1 | 60% | 66.6% | 76.7% | 86.7% | 50% | 60% | 75% | 90% | 10 mm | 10 mm | 10 mm | Active
2 | O=c1c2ccccc2nc(-c2ccccc2)n1Nc1nc(-c2ccccc2)nc2ccccc12 | 76.7% | 83.3% | 93.3% | 96.7% | 30% | 40% | 60% | 75% | 10 mm | 6 mm | > 14 mm | inactive
3 | O=c1c2ccccc2nc(/C=C\c2ccccc2)n1Nc1nc(-c2ccccc2)nc2ccccc12 | 53.3% | 80% | 86.7% | 96.7% | 60% | 70% | 90% | 95% | 10 mm | > 14 mm | 6 mm | Active
4 | O=C1c2ccccc2C(=O)N1Cc1nc2ccccc2c(=O)n1Nc1nc(-c2ccccc2)nc2ccccc12 | 83.3% | 86.7% | 86.7% | 96.7% | 25% | 70% | 75% | 85% | > 14 mm | 6 mm | > 14 mm | inactive
